# Data from article PMC11656380 (ACS Omega, 2024).
# Entries after “also recorded” stand apart in the source; their conditions may differ.
# Assays:
# HPB-ALL cells = assay: Proliferation, total cell count over 3 days; format: cell-based, human; details: 15 μM DAPT, 100 μM Tat-Ram13 or 100 μM Tat-mRam13
# [1] = test system: interactions between NICD and CSL; details: human cell lysates; cited from earlier work
# CCRF-CEM cells [2] = assay: WST-8 cell viability assay; format: cell-based, human; details: CCRF-CEM (Figure 7B)
# In short: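 Cells at 5×10^4 cells/100 μL in complete medium (RPMI-1640, 10% fetal calf serum, 10 U/mL penicillin G, 10 μg/mL streptomycin) were exposed to various concentrations of test peptide in a 5% CO2 incubator for 24 h. WST-8 was added, and absorbance at 450 nm was read 1–2 h later. Viability was relative to an HBSS-added control (100%). Data are means ± SD.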
# CCRF-CEM cells [3] = assay: Cell morphology, phase-contrast and DNA; format: cell-based, human; details: 100 μM Tat-Ram13 or 30 μM etoposide, 24 h
# In short: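 Cells were seeded at 5×10^5 per well in glass-bottom dishes and incubated with or without test compound. They were then stained with Hoechst 33342 for 10 min and imaged by fluorescence or confocal microscopy.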
# CCRF-CEM cells [4] = assay: Time course of cell death, trypan blue exclusion assay; format: cell-based, human; details: up to 24 h
# In short: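 CCRF-CEM cells in complete RPMI-1640 (10% fetal calf serum, 5% CO2) were exposed to test peptide, control peptide or etoposide at the indicated concentrations, sampled over up to 24 h, and scored for viable cells by trypan blue exclusion.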
# PARP-1 in CCRF-CEM cells = assay: Western blot of PARP-1 cleavage; format: cell-based, human; details: 100 μM Tat-Ram13 or 30 μM etoposide
# In short: (§1)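 CCRF-CEM cells (1×10^6) were treated with 100 μM test peptide, or with etoposide, for the indicated time. Cells were washed in ice-cold PBS and lysed in RIPA buffer with protease inhibitors. Lysate (25 μg) was run on SDS-PAGE and blotted to PVDF, then blocked in 5% skim milk/PBS-0.1% Tween 20 for 30 min. Primary antibodies (1:1000; β-actin 1:10,000) were applied overnight at 4 °C, then HRP secondary for 1 h at 4 °C, with chemiluminescent detection.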
# CCRF-CEM cells [5] = assay: HMGB1 release, Western blot; format: cell-based, human; details: Western blot of supernatant and pellet, etoposide 24 h
# [6] = test system: caspase-3 in CCRF-CEM cells; assay: Western blot of caspase-3 cleavage; format: cell-based, human; details: 100 μM Tat-Ram13 or 30 μM etoposide
# In short: as §1
molecule,measurement,setting,value
C[C@H](NC(=O)Cc1cc(F)cc(F)c1)C(=O)N[C@H](C(=O)OC(C)(C)C)c1ccccc1 [DAPT],cell proliferation (total cell count),HPB-ALL cells,significant reduction in proliferation
RRQHGQLWFPEGF [Ram13],disruption of NICD-CSL interaction,[1],effectively disrupted interactions between NICD and CSL
same,"cytotoxicity, role of the cell-penetrating part",CCRF-CEM cells [2],inactive; also recorded: lost its cytotoxicity
COc1cc([C@@H]2c3cc4c(cc3[C@@H](O[C@@H]3O[C@@H]5CO[C@@H](C)O[C@H]5[C@H](O)[C@H]3O)[C@H]3COC(=O)[C@H]23)OCO4)cc(OC)c1O [etoposide],cell morphology,CCRF-CEM cells [3],membrane blebbing and DNA fragmentation
same,time course of cell death,CCRF-CEM cells [4],occurred more slowly
same,cleavage of PARP-1 fragments (89 kDa),PARP-1 in CCRF-CEM cells,as etoposide did
same,HMGB1 release into the culture supernatant,CCRF-CEM cells [5],released very little HMGB1
same,caspase-3 cleavage,[6],did produce the cleaved fragment
